Data set [1] deals with SARS-CoV-2. Description: Antiviral activity against SARS-CoV-2 Italian strain PV10734 infected in African green monkey Vero E6 cells assessed as reduction in virus-induced cytopathic effect preincubated with virus for 1 hr followed by infection with cells and measured after 72 hrs by microscopic analysis. Conditions: Severe acute respiratory syndrome coronavirus 2, time 73.0 hrs. It counts as functional, organism-based. Background: Protection from cytopathic effect is a common read-out in antiviral testing.

Data set [2] is described as follows: Cytotoxicity against African green monkey Vero E6 cells measured after 72 hrs by LDH assay. Type of data set: toxicity, cell-based, Vero C1008. Conditions: chlorocebus sabaeus. The essentials:
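Vero E6 seeded at 2 × 10^4 cells/well and held overnight at 37 °C, 5% CO2. Compounds added at final 2.3–300.0 µM (8 two-fold steps) with DMSO fixed at 0.5% v/v. After 72 h, LDH-WST read-out at 490 nm, with % cytotoxicity taken against DMSO control. CC50 from nonlinear dose–response regression.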

Data set [3] can be described thus: Stability of compound in cell culture media at 37.5 uM measured upto 30 mins by UHPLC-HRMS analysis. It counts as physicochemical. Conditions: 0.5 h.
Data set [4] relates to SARS-CoV-2. In words: Antiviral activity against SARS-CoV-2 Italian strain PV10734 infected in African green monkey Vero E6 cells assessed as reduction in viral replication at 37.5 uM measured at 72 hrs post-infection by qRT-PCR analysis. Conditions: Severe acute respiratory syndrome coronavirus 2. Type of data set: functional, organism-based.
For data set [5], the system named is SARS-CoV-2. In words: Antiviral activity against SARS-CoV-2 Italian strain PV10734 infected in African green monkey Vero E6 cells assessed as reduction in virus-induced cytopathic effect at 37.5 uM preincubated with virus for 1 hr followed by infection with cells and measured after 72 hrs by microscopic analysis. Type of data set: functional, organism-based. Conditions: Severe acute respiratory syndrome coronavirus 2, time 73.0 hrs.

Data set [6] in a line: Stability of compound in African green monkey Vero E6 cell lysates assessed as decarboxylation at 37.5 uM measured upto 30 mins by UHPLC-HRMS analysis. It counts as ADME, subcellular. Conditions: chlorocebus sabaeus, vero c1008, 0.5 h.
The test system of data set [7] is SARS-CoV-2. In words: Antiviral activity against SARS-CoV-2 Italian strain PV10734 infected in African green monkey Vero E6 cells assessed as reduction in virus titers of progeny virus in supernatant measured after 72 hrs by CPE assay. It counts as functional, organism-based. Conditions: Severe acute respiratory syndrome coronavirus 2, PV10734, Vero C1008, 72 h.

The subject of data set [8] is SARS-CoV-2. Description: Antiviral activity against SARS-CoV-2 Italian strain PV10734 infected in African green monkey Vero E6 cells assessed as inhibition of virus titers of progeny virus in supernatant at 37.5 uM measured after 72 hrs by CPE assay relative to control. Conditions: Severe acute respiratory syndrome coronavirus 2, PV10734, Vero C1008. It counts as functional.

For data set [9], the system named is SARS-CoV-2. In words: Antiviral activity against SARS-CoV-2 Italian strain PV10734 infected in African green monkey Vero E6 cells assessed as reduction in viral replication at 75 uM measured at 72 hrs post-infection by qRT-PCR analysis. Type of data set: functional, organism-based. Conditions: Severe acute respiratory syndrome coronavirus 2. In general terms: Quantitative PCR measures a nucleic acid by following its amplification.

Data set [10] is described as follows: Stability of compound in African green monkey Vero E6 cell lysates assessed as decarboxylation at 75 uM measured upto 30 mins by UHPLC-HRMS analysis. Type of data set: ADME, subcellular. Conditions: chlorocebus sabaeus, vero c1008, 0.5 h.
The test system of data set [11] is SARS-CoV-2. In words: Antiviral activity against SARS-CoV-2 Italian strain PV10734 infected in African green monkey Vero E6 cells assessed as reduction in virus-induced cytopathic effect at 75 uM preincubated with virus for 1 hr followed by infection with cells and measured after 72 hrs by microscopic analysis. It counts as functional, organism-based. Conditions: Severe acute respiratory syndrome coronavirus 2, time 73.0 hrs.

The subject of data set [12] is SARS-CoV-2. In words: Antiviral activity against SARS-CoV-2 Italian strain PV10734 infected in African green monkey Vero E6 cells assessed as inhibition of virus titers of progeny virus in supernatant at 75 uM measured after 72 hrs by CPE assay relative to control. Type of data set: functional. Conditions: Severe acute respiratory syndrome coronavirus 2, PV10734, Vero C1008.

Active and inactive are the calls of the source. The rule behind the calls is not given here.

The term CC50 denotes the concentration that lowers cell viability or growth by half. For the compound `C=C(C)[C@@H]1CCC(C)=C[C@H]1c1c(O)cc(CCCCC)cc1O` [CANNABIDIOL], the result in the data set with SARS-CoV-2 [1] was inactive. This compound registered a half-maximal cytotoxic concentration (CC50) at 72 h in data set [2] of 28.9 µM.
As a reminder, the IC50 is the concentration needed to halve the response being measured. As usually defined, the inhibition is the drop in the measured response relative to a control, in per cent. On to `C=C(C)[C@@H]1CCC(C)=C[C@H]1c1c(O)cc(CCCCC)c(C(=O)OC)c1O`, for which the Stability result in data set [3] and in data set [6] was “Stable” throughout. Also, the result in the data set on SARS-CoV-2 [4] and with SARS-CoV-2 [5] was Active. Moreover, the 50% inhibitory concentration (IC50) with SARS-CoV-2 [7] was 18.4 µM. For the same compound, the inhibition at 37.5 µM in the data set on SARS-CoV-2 [8] is more than 90%. Besides, in [2], it took 52.4 µM to reach half-maximal cytotoxicity (CC50 at 72 h).
For `CCCc1cc(O)c(C/C=C(\C)CCC=C(C)C)c(O)c1`, in the data set with SARS-CoV-2 [1], the result was inactive. Moreover, the CC50 at 72 h in [2] is 58.1 µM.
`C=C(C)[C@@H]1CCC(C)=C[C@H]1c1c(O)cc(CCCCC)c(C(=O)O)c1O` [CANNABIDIOLIC ACID]: the outcome in the data set with SARS-CoV-2 [9] and with SARS-CoV-2 [11] was Active. The Stability entry in [10] is given as “Unstable”. Also, the 50% inhibitory concentration (IC50) in the data set with SARS-CoV-2 [7] is 42.7 µM. In the data set on SARS-CoV-2 [12], the inhibition at 75 µM is more than 90%. In data set [2], the midpoint of cytotoxicity, the CC50 at 72 h, lay at 119 µM.
Regarding `CCCCCc1cc(O)c2c(c1)OC(C)(CCC=C(C)C)C=C2` (stereo not given) [CANNABICHROMENE], the result with SARS-CoV-2 [1] was inactive. For the same compound, the CC50 at 72 h in [2] was 59.3 µM.
The like results for `CCCCCc1cc(O)c(C/C=C(\C)CCC=C(C)C)c(O)c1C(=O)O` [CANNABIGEROLIC ACID] were, in that order, “inactive” and 43.9 µM.
Taken in the same sequence, the figures for `C=C(C)[C@@H]1CCC(C)=C[C@H]1c1c(O)cc(CCC)cc1O` [CANNABIDIVARIN] were “inactive” and 26 µM.
In the case of `CCCCCc1cc(O)c(C/C=C(\C)CCC=C(C)C)c(O)c1` [CANNABIGEROL], the outcome with SARS-CoV-2 [1] was inactive. Besides, it took 58 µM to reach half-maximal cytotoxicity in [2] (CC50 at 72 h).

The values are drawn from ChEMBL document CHEMBL5321262, “Antiviral Activity of Cannabidiolic Acid and Its Methyl Ester against SARS-CoV-2” (J Nat Prod, 2023).
